{
  "source": "paper PMC8317952",
  "about": "(ACS catalysis, 2020)",
  "key": {"P450BM-3 [1]": {"target": "T1, P450BM-3 (Priestia megaterium, UniProt P14779)", "T1 sequence (P14779 1-1049)": "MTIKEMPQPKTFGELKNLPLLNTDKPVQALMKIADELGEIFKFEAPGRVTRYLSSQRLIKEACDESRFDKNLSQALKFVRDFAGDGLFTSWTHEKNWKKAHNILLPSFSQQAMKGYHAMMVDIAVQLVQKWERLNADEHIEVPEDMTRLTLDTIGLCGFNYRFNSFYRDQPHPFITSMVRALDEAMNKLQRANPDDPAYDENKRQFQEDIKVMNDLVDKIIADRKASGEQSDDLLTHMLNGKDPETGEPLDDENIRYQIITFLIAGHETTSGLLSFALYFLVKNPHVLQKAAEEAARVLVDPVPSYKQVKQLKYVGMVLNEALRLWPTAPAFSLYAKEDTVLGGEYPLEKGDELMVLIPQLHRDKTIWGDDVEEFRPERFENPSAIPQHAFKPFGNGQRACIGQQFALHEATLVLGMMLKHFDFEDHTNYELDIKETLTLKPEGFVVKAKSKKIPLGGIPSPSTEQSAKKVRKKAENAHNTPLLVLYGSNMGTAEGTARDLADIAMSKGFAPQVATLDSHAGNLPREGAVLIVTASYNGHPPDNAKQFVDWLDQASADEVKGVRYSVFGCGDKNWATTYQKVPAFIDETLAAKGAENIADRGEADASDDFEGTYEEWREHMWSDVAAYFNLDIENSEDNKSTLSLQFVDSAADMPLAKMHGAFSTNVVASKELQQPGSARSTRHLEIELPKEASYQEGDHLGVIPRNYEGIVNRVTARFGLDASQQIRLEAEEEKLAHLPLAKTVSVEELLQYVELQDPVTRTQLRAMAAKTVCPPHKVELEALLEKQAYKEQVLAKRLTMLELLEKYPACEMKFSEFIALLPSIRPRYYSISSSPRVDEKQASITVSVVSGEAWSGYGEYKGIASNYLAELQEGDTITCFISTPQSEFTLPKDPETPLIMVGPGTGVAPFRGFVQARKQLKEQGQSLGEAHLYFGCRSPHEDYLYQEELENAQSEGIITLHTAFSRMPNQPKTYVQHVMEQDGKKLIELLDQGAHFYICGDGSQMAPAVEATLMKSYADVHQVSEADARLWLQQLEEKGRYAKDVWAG", "settings": "cited from earlier work"}, "P450BM-3 [2]": {"target": "T1, P450BM-3", "settings": "read-out: Kd values in the previous literature; buffer conditions appear to affect these; cited from earlier work"}, "P450BM-3 [3]": {"target": "T1, P450BM-3", "experiment": "Burst experiment: stopped-flow NADPH oxidation with lauric acid", "format": "biochemical, Bacillus megaterium", "settings": "2 μM P450BM-3, 500 μM lauric acid, 50 μM NADPH", "method_in_brief": "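In the stopped-flow instrument, enzyme (4 μM) premixed with 1 mM lauric acid was mixed with 100 μM NADPH, both in 50 mM potassium MOPS pH 7.5. Runs were at 23 °C in rapid-scanning mode, recording spectra from 332–565 nm with kinetic traces taken at individual wavelengths.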"}, "P450BM-3 [4]": {"target": "T1, P450BM-3", "experiment": "biochemical", "format": "binding"}, "P450BM-3 [5]": {"target": "T1, P450BM-3", "experiment": "Steady-state NADPH oxidation", "format": "biochemical, Bacillus megaterium", "settings": "for kcat / Km: rates of NADPH oxidation, hyperbolic fit, 23 °C"}, "P450BM-3 [6]": {"target": "T1, P450BM-3", "format": "biochemical, Bacillus megaterium", "settings": "for site of hydroxylation: Jones oxidation, Baeyer-Villiger, LC-MS/MS"}, "P450BM-3 [7]": {"target": "T1, P450BM-3", "format": "binding, Bacillus megaterium", "settings": "read-out: Kd estimate (Kd = koff/kon); from fitted on- and off-rate constants"}, "P450BM-3 [8]": {"target": "T1, P450BM-3", "experiment": "Pre-steady-state stopped-flow kinetics of substrate binding", "set-up": "species or system Bacillus megaterium", "settings": "for eigenvalue (λ) of spectral change, single exponential fit: ΔA390"}, "P450 102A2 (CYP102A2) [9]": {"tested_on": "P450 102A2 (CYP102A2)", "settings": "cited from earlier work"}, "P450 102A2 (CYP102A2) [10]": {"tested_on": "P450 102A2 (CYP102A2)", "experiment": "Literature: NADPH oxidation and binding with dodecyl sulfate by P450 102A2", "format": "biochemical, B. subtilis", "settings": "P450 102A2 at 37 °C vs P450BM-3 at 23 °C"}, "ferrous P450BM-3": {"tested_on": "ferrous P450BM-3", "settings": "surrogate for O2; cited from earlier work"}, "mutants of P450BM-3": {"tested_on": "mutants of P450BM-3", "settings": "cited from earlier work"}, "P450BM-3 [11]": {"target": "T1, P450BM-3", "settings": "substrate-bound P450BM-3; cited from earlier work"}, "[12]": {"settings": "read-out: Kd (spectral titration), 50 mM potassium MOPS pH 7.4, 23 °C"}, "[13]": {"settings": "d0 vs d23 lauric acid, non-competitive, NADPH oxidation"}},
  "note": "“And” between values parts separate entries of the source, which are not always exact repeats. Identical values can stand only once. Counter-ions that a name gives are not always drawn. Like-named read-outs stand apart in the source and are kept apart here.",
  "data": [
    {"compound": "CCCCCCCCCCCC(=O)O", "note": "[lauric acid]", "values": [
      {"measurement": "rate of reduction of iron from the ferric to the ferrous state", "setting": "P450BM-3 [1]", "result": "53 to 306", "unit": "s⁻¹"},
      {"measurement": "Kd", "setting": "P450BM-3 [2]", "result": "27 to 390", "unit": "µM"},
      {"measurement": "kinetic burst", "setting": "P450BM-3 [3]", "result": "No burst was observed"},
      {"measurement": "rate of NADPH oxidation, steady-state portion", "setting": "P450BM-3 [3]; pH 7.5", "result": "608 ± 4", "unit": "min⁻¹"},
      {"measurement": "Kd", "setting": "P450BM-3 [4]; [12]", "result": 29, "unit": "µM"},
      {"measurement": "KIE, ^D(V/K)", "setting": "P450BM-3 [5]; [13]", "result": "0.79 ± 0.07"},
      {"measurement": "KIE, ^DV", "setting": "P450BM-3 [5]; [13]", "result": "1.19 ± 0.16"},
      {"measurement": "KIEs, measured with multiple concentrations of d0/d23 laurate", "setting": "P450BM-3 [5]; depending on the assay method", "result": "≤ 1.2"},
      {"measurement": "kcat", "setting": "P450BM-3 [5]", "result": "19.33 ± 2.5", "unit": "s⁻¹"},
      {"measurement": "KIE from rates of formation of hydroxylated laurate products", "setting": "P450BM-3 [6]; LC-MS, 100 μM laurate, 180 second time point", "result": 1.03}
    ]},
    {"compound": "CC(O)CCCCCCCCCC(=O)O", "note": "(centres unmarked) [11-OH lauric acid]", "values": [
      {"measurement": "Kd", "setting": "P450BM-3 [7]", "result": 11, "unit": "µM"},
      {"measurement": "type of difference spectrum", "setting": "P450BM-3 [4]", "result": "Type I"},
      {"measurement": "Kd", "setting": "P450BM-3 [4]; [12]", "result": "8 ± 2", "unit": "µM"}
    ]},
    {"compound": "CCCCCCCCCCCCCCOS(=O)(=O)O", "note": "[tetradecyl sulfate]", "values": [
      {"measurement": "Kd", "setting": "P450BM-3 [4]", "result": "1.4 ± 0.1", "unit": "µM"},
      {"measurement": "initial rate of disappearance of NADPH (A340)", "setting": "P450BM-3 [5]; with tetradecyl sulfate as substrate", "result": 1.75, "unit": "pmol/s"},
      {"measurement": "site of hydroxylation", "setting": "P450BM-3 [6]", "result": "primarily ω−1 hydroxylation"},
      {"measurement": "NADPH oxidation accounted for as disappearance of the substrate", "setting": "P450BM-3 [6]; over the first 100 seconds", "result": 97, "unit": "%"}
    ]},
    {"compound": "CCCCCCCCCCCCOS(=O)(=O)O", "note": "[dodecyl sulfate]", "values": [
      {"measurement": "eigenvalue (λ) of spectral change, single exponential fit", "setting": "P450BM-3 [8]; 2 μM dodecyl sulfate (final)", "result": "127 s⁻¹ and 127 ± 4 s⁻¹"},
      {"measurement": "eigenvalue (λ) of spectral change, single exponential fit", "setting": "P450BM-3 [8]; 200 μM dodecyl sulfate (final)", "result": "51 ± 4", "unit": "s⁻¹"},
      {"measurement": "rate constant for substrate binding (kon), rough value", "setting": "P450BM-3 [8]; from binding rate and substrate concentration", "result": "6e+07", "unit": "M⁻¹ s⁻¹"},
      {"measurement": "t1/2 of binding spectral changes", "setting": "P450BM-3 [8]; stopped-flow", "result": "0.006 to 0.025", "unit": "s"},
      {"measurement": "apparent specificity constant kcat/S0.5", "setting": "P450 102A2 (CYP102A2) [9]; 37 °C", "result": 1600, "unit": "M⁻¹ s⁻¹"},
      {"measurement": "Hill n value", "setting": "P450 102A2 (CYP102A2) [9]; spectral binding and NADPH oxidation", "result": 5.7},
      {"measurement": "Kd", "setting": "P450BM-3 [4]; [12]", "result": "14 ± 2", "unit": "µM"},
      {"measurement": "fold lower specificity constant of P450 102A2 than P450BM-3", "setting": "P450 102A2 (CYP102A2) [10]", "result": "~ 500 fold"},
      {"measurement": "Km", "setting": "P450BM-3 [5]", "result": "28 ± 1", "unit": "µM"},
      {"measurement": "kcat", "setting": "P450BM-3 [5]", "result": "16.3 ± 0.333", "unit": "s⁻¹"},
      {"measurement": "site of hydroxylation", "setting": "P450BM-3 [6]", "result": "primarily ω−1 hydroxylation"}
    ]},
    {"compound": "CCCCCCCCCCCCCCCC(=O)O", "note": "[palmitic acid, Palmitic acid]", "values": [
      {"measurement": "rate of reduction of iron from the ferric to the ferrous state", "setting": "P450BM-3 [1]", "result": "53 to 306", "unit": "s⁻¹"}
    ]},
    {"compound": "CCCCCCCCCCCCCC(=O)O", "note": "[myristate]", "values": [
      {"measurement": "rate of reduction of iron from the ferric to the ferrous state", "setting": "P450BM-3 [1]", "result": "53 to 306", "unit": "s⁻¹"},
      {"measurement": "Kd", "setting": "P450BM-3 [2]", "result": "0.5 to 78", "unit": "µM"},
      {"measurement": "Kd", "setting": "P450BM-3 [4]", "result": 12, "unit": "µM"}
    ]},
    {"compound": "[C-]#[O+]", "note": "[CO]", "values": [
      {"measurement": "rate constant for CO binding", "setting": "ferrous P450BM-3", "result": "1.6e+06", "unit": "M⁻¹ s⁻¹"}
    ]},
    {"compound": "CCOc1ccc2ccc(=O)oc2c1", "note": "[7-ethoxycoumarin]", "values": [
      {"measurement": "KIEs for O-deethylation", "setting": "mutants of P450BM-3", "result": "6–17"}
    ]},
    {"compound": "d23-Lauric acid [d23 lauric acid]", "values": [
      {"measurement": "kcat", "setting": "P450BM-3 [5]", "result": "16.2 ± 0.5", "unit": "s⁻¹"}
    ]},
    {"compound": "CCCCCCCCCCCCCCCC(=O)NCC(=O)O", "note": "[N-palmitoylglycine]", "values": [
      {"measurement": "rate of change of temperature-dependent spin equilibria", "setting": "P450BM-3 [11]", "result": "~ 800 s^−1"},
      {"measurement": "Km", "setting": "P450BM-3 [5]", "result": "9 ± 2", "unit": "µM"},
      {"measurement": "kcat", "setting": "P450BM-3 [5]", "result": "9.92 ± 0.667", "unit": "s⁻¹"}
    ]}
  ]
}
